Source: ChEMBL document CHEMBL3244142, “Antifungal properties of 2-bromo-3-fluorosuccinic acid esters and related compounds” (1977)
Converted amounts (≈) assume the structure as drawn. The source made the active and inactive calls. The calls are words filed in the database; no cut-off is given here.

What was measured:
[1] = test system: Trichophyton mentagrophytes; experiment: Antifungal activity against Trichophyton mentagrophytes ATCC 9129 at <100 ug/ml at pH 7 after 5 days in absence of 10% beef serum; type: functional, organism-based
Outline: (§1)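 Agar-dilution MIC in Sabouraud dextrose agar at pH 5.6 or 7.0, with or without 10% beef serum. Plates were incubated at 28 °C for 5 days. MIC is the lowest concentration (µg/mL) giving 100% inhibition. Steps were 1 µg/mL up to 10, 2 µg/mL from 10–20, and 10 µg/mL from 20–100; 100 µg/mL was the top level, and no inhibition there is scored as >100.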

Candida albicans [2] = experiment: Antifungal activity against Candida albicans ATCC 10231 at <100 ug/ml at pH 5.6 after 20 h in absence of 10% beef serum
Candida albicans [3] = experiment: Antifungal activity against Candida albicans ATCC 10231 at <100 ug/ml at pH 7 after 20 h in presence of 10% beef serum
Mucor mucedo [4] = experiment: Antifungal activity against Mucor mucedo ATCC 7941 at <100 ug/ml at pH 5.6 after 20 h in absence of 10% beef serum
Candida albicans [5] = experiment: Antifungal activity against Candida albicans ATCC 10231 at <100 ug/ml at pH 7 after 20 h in absence of 10% beef serum
Aspergillus niger [6] = experiment: Antifungal activity against Aspergillus niger ATCC 1004 at <100 ug/ml at pH 7 after 5 days in absence of 10% beef serum; type: functional, organism-based; outline: as §1
Aspergillus niger [7] = experiment: Antifungal activity against Aspergillus niger ATCC 1004 at <100 ug/ml at pH 7 after 5 days in presence of 10% beef serum; type: functional, organism-based; outline: as §1
Aspergillus niger [8] = experiment: Antifungal activity against Aspergillus niger ATCC 1004 at <100 ug/ml at pH 5.6 after 5 days in absence of 10% beef serum; type: functional, organism-based; outline: as §1
Aspergillus niger [9] = experiment: Antifungal activity against Aspergillus niger ATCC 1004 at <100 ug/ml at pH 5.6 after 5 days in presence of 10% beef serum; type: functional, organism-based; outline: as §1
[10] = test system: Trichophyton mentagrophytes; experiment: Antifungal activity against Trichophyton mentagrophytes ATCC 9129 at <100 ug/ml at pH 5.6 after 5 days in absence of 10% beef serum; type: functional, organism-based; outline: as §1
Mucor mucedo [11] = experiment: Antifungal activity against Mucor mucedo ATCC 7941 at <100 ug/ml at pH 7 after 20 h in absence of 10% beef serum
Mucor mucedo [12] = experiment: Antifungal activity against Mucor mucedo ATCC 7941 at <100 ug/ml at pH 7 after 20 h in presence of 10% beef serum
[13] = test system: Trichophyton mentagrophytes; experiment: Antifungal activity against Trichophyton mentagrophytes ATCC 9129 at <100 ug/ml at pH 7 after 5 days in presence of 10% beef serum; type: functional, organism-based; outline: as §1
Mucor mucedo [14] = experiment: Antifungal activity against Mucor mucedo ATCC 7941 at <100 ug/ml at pH 5.6 after 20 h in presence of 10% beef serum
Candida albicans [15] = experiment: Antifungal activity against Candida albicans ATCC 10231 at <100 ug/ml at pH 5.6 after 20 h in presence of 10% beef serum
[16] = test system: Trichophyton mentagrophytes; experiment: Antifungal activity against Trichophyton mentagrophytes ATCC 9129 at <100 ug/ml at pH 5.6 after 5 days in presence of 10% beef serum; type: functional, organism-based; outline: as §1
Mucor mucedo [17] = experiment: Antifungal activity against Mucor mucedo ATCC 7941 at pH 7 after 20 h in presence of 10% beef serum; conditions: ATCC 7941, 20 h
Mucor mucedo [18] = experiment: Antifungal activity against Mucor mucedo ATCC 7941 at pH 5.6 after 20 h in presence of 10% beef serum; conditions: ATCC 7941, 20 h
[19] = test system: Trichophyton mentagrophytes; experiment: Antifungal activity against Trichophyton mentagrophytes ATCC 9129 at pH 7 after 5 days in presence of 10% beef serum; type: functional; conditions: Trichophyton mentagrophytes, ATCC 9129, 120 h; read-out: MIC; outline: as §1
Mucor mucedo [20] = experiment: Antifungal activity against Mucor mucedo ATCC 7941 at pH 7 after 20 h in absence of 10% beef serum; conditions: ATCC 7941, 20 h
Mucor mucedo [21] = experiment: Antifungal activity against Mucor mucedo ATCC 7941 at pH 5.6 after 5 days in absence of 10% beef serum; type: functional; conditions: Mucor mucedo, ATCC 7941, 120 h; read-out: MIC
[22] = test system: Trichophyton mentagrophytes; experiment: Antifungal activity against Trichophyton mentagrophytes ATCC 9129 at pH 7 after 5 days in absence of 10% beef serum; type: functional; conditions: Trichophyton mentagrophytes, ATCC 9129, 120 h; read-out: MIC; outline: as §1
Aspergillus niger [23] = experiment: Antifungal activity against Aspergillus niger ATCC 1004 at pH 5.6 after 5 days in absence of 10% beef serum; type: functional; conditions: Aspergillus niger, ATCC 1004, 120 h; read-out: MIC; outline: as §1
[24] = test system: Trichophyton mentagrophytes; experiment: Antifungal activity against Trichophyton mentagrophytes ATCC 9129 at pH 5.6 after 5 days in absence of 10% beef serum; type: functional; conditions: Trichophyton mentagrophytes, ATCC 9129, 120 h; read-out: MIC; outline: as §1
[25] = test system: Trichophyton mentagrophytes; experiment: Antifungal activity against Trichophyton mentagrophytes ATCC 9129 at pH 5.6 after 5 days in presence of 10% beef serum; type: functional; conditions: Trichophyton mentagrophytes, ATCC 9129, 120 h; read-out: MIC; outline: as §1
Candida albicans [26] = experiment: Antifungal activity against Candida albicans ATCC 10231 at pH 5.6 after 5 days in presence of 10% beef serum; type: functional; conditions: Candida albicans, ATCC 10231, 120 h; read-out: MIC
Candida albicans [27] = experiment: Antifungal activity against Candida albicans ATCC 10231 at pH 5.6 after 20 h in absence of 10% beef serum; conditions: ATCC 10231, 20 h
Aspergillus niger [28] = experiment: Antifungal activity against Aspergillus niger ATCC 1004 at pH 7 after 5 days in presence of 10% beef serum; type: functional; conditions: Aspergillus niger, ATCC 1004, 120 h; read-out: MIC; outline: as §1
Aspergillus niger [29] = experiment: Antifungal activity against Aspergillus niger ATCC 1004 at pH 7 after 5 days in absence of 10% beef serum; type: functional; conditions: Aspergillus niger, ATCC 1004, 120 h; read-out: MIC; outline: as §1
Candida albicans [30] = experiment: Antifungal activity against Candida albicans ATCC 10231 at pH 7 after 5 days in presence of 10% beef serum; type: functional; conditions: Candida albicans, ATCC 10231, 120 h; read-out: MIC
Candida albicans [31] = experiment: Antifungal activity against Candida albicans ATCC 10231 at pH 7 after 20 h in absence of 10% beef serum; conditions: ATCC 10231, 20 h
Aspergillus niger [32] = experiment: Antifungal activity against Aspergillus niger ATCC 1004 at pH 5.6 after 5 days in presence of 10% beef serum; type: functional; conditions: Aspergillus niger, ATCC 1004, 120 h; read-out: MIC; outline: as §1
Mucor mucedo [33] = experiment: Antifungal activity against Mucor mucedo ATCC 7941 at pH 5.6 after 20 h in absence of 10% beef serum; conditions: ATCC 7941, 20 h
Candida albicans [34] = experiment: Antifungal activity against Candida albicans ATCC 10231 at pH 7 after 20 h in presence of 10% beef serum; conditions: ATCC 10231, 20 h
Candida albicans [35] = experiment: Antifungal activity against Candida albicans ATCC 10231 at pH 5.6 after 20 h in presence of 10% beef serum; conditions: ATCC 10231, 20 h

Row | Structure (SMILES) | inhibition [1] | inhibition (Candida albicans [2]) | inhibition (Candida albicans [3]) | inhibition (Mucor mucedo [4]) | inhibition (Candida albicans [5]) | inhibition (Aspergillus niger [6]) | inhibition (Aspergillus niger [7]) | inhibition (Aspergillus niger [8]) | inhibition (Aspergillus niger [9]) | inhibition [10] | inhibition (Mucor mucedo [11]) | inhibition (Mucor mucedo [12]) | inhibition [13] | inhibition (Mucor mucedo [14]) | inhibition (Candida albicans [15]) | inhibition [16] | other results
1 | CCCCCCOC(=O)/C=C/C(=O)OCCCCCC | inactive | inactive | inactive | inactive | inactive | inactive | inactive | inactive | inactive | inactive | inactive | inactive | inactive | inactive | inactive | inactive | –
2 | CCCCCCOC(=O)[C@@H](F)[C@@H](Br)C(=O)OCCCCCC (relative stereo) | inactive | inactive | inactive | inactive | inactive | inactive | inactive | inactive | inactive | inactive | inactive | inactive | inactive | inactive | inactive | inactive | –
3 | COC(=O)[C@@H](F)[C@@H](Br)C(=O)OC (relative stereo) | – | – | – | – | – | – | – | – | – | – | – | – | – | – | – | – | MIC (Mucor mucedo [17]): 12 µg/mL; MIC (Mucor mucedo [18]): 8 µg/mL; MIC [19]: 5 µg/mL; MIC (Mucor mucedo [20]): 8 µg/mL (≈ 32.9 µM); MIC (Mucor mucedo [21]): 7 µg/mL (≈ 28.8 µM); MIC [22]: 2 µg/mL (≈ 8.23 µM); MIC (Aspergillus niger [23]): 20 µg/mL (≈ 82.3 µM); MIC [24]: < 1 µg/mL; MIC [25]: 2 µg/mL; MIC (Candida albicans [26]): 14 µg/mL; MIC (Candida albicans [27]): 9 µg/mL (≈ 37 µM); MIC (Aspergillus niger [28]): 40 µg/mL; MIC (Aspergillus niger [29]): 40 µg/mL (≈ 165 µM); MIC (Candida albicans [30]): 30 µg/mL; MIC (Candida albicans [31]): 20 µg/mL (≈ 82.3 µM); MIC (Aspergillus niger [32]): 20 µg/mL
4 | COC(=O)C#CC(=O)OC | inactive | inactive | inactive | – | inactive | inactive | inactive | inactive | inactive | – | – | inactive | inactive | – | inactive | inactive | MIC (Mucor mucedo [18]): 30 µg/mL; MIC (Mucor mucedo [20]): 70 µg/mL (≈ 493 µM); MIC (Mucor mucedo [33]): 8 µg/mL (≈ 56.3 µM); MIC [24]: 40 µg/mL (≈ 281 µM)
5 | COC(=O)C(Br)C(C)F (stereo unspecified) | inactive | inactive | inactive | inactive | inactive | inactive | inactive | inactive | inactive | inactive | inactive | inactive | inactive | inactive | inactive | inactive | –
6 | COC(=O)/C=C/CC(=O)OC | inactive | inactive | inactive | inactive | inactive | inactive | inactive | inactive | inactive | inactive | inactive | inactive | inactive | inactive | inactive | inactive | –
7 | Nc1nc(=O)[nH]cc1F [FLUCYTOSINE] | inactive | – | – | inactive | – | – | – | – | – | inactive | inactive | inactive | inactive | inactive | – | inactive | MIC (Candida albicans [34]): 14 µg/mL; MIC (Aspergillus niger [23]): 9 µg/mL (≈ 69.7 µM); MIC (Candida albicans [27]): 9 µg/mL (≈ 69.7 µM); MIC (Aspergillus niger [28]): 10 µg/mL; MIC (Aspergillus niger [29]): 7 µg/mL (≈ 54.2 µM); MIC (Candida albicans [31]): 9 µg/mL (≈ 69.7 µM); MIC (Candida albicans [35]): 14 µg/mL; MIC (Aspergillus niger [32]): 8 µg/mL
8 | O=c1[nH]cc(F)c(=O)[nH]1 | inactive | inactive | inactive | inactive | inactive | inactive | inactive | inactive | inactive | inactive | inactive | inactive | inactive | inactive | inactive | inactive | –
9 | CCCCCCOC(=O)/C=C\C(=O)OCCCCCC | inactive | inactive | inactive | inactive | inactive | inactive | inactive | inactive | inactive | inactive | inactive | inactive | inactive | inactive | inactive | inactive | –
10 | CCCCCCOC(=O)[C@H](F)[C@@H](Br)C(=O)OCCCCCC (relative stereo) | inactive | inactive | inactive | inactive | inactive | inactive | inactive | inactive | inactive | inactive | inactive | inactive | inactive | inactive | inactive | inactive | –
11 | CCOC(=O)[C@@H](F)[C@@H](Br)C(=O)OCC (relative stereo) | – | – | – | – | – | – | – | – | – | – | – | – | – | – | – | – | MIC (Mucor mucedo [17]): 7 µg/mL; MIC (Mucor mucedo [18]): 5 µg/mL; MIC [19]: 6 µg/mL; MIC (Mucor mucedo [20]): 6 µg/mL (≈ 22.1 µM); MIC (Candida albicans [34]): 16 µg/mL; MIC [22]: 3 µg/mL (≈ 11.1 µM); MIC (Aspergillus niger [23]): 12 µg/mL (≈ 44.3 µM); MIC (Mucor mucedo [33]): 4 µg/mL (≈ 14.8 µM); MIC [24]: 2 µg/mL (≈ 7.38 µM); MIC [25]: 5 µg/mL; MIC (Candida albicans [27]): 4 µg/mL (≈ 14.8 µM); MIC (Aspergillus niger [28]): 40 µg/mL; MIC (Aspergillus niger [29]): 30 µg/mL (≈ 111 µM); MIC (Candida albicans [31]): 12 µg/mL (≈ 44.3 µM); MIC (Candida albicans [35]): 6 µg/mL; MIC (Aspergillus niger [32]): 12 µg/mL
